The source made the active and inactive calls. No cut-off for these calls is given here.
Columns and labels:
Pseudomonas aeruginosa [1] = assay: Antimicrobial activity against Pseudomonas aeruginosa PaM02 at > 128 ug/ml by microtitre plate reader analysis; format: functional, organism-based
In short: (§1)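 Clinical mucoid strain grown overnight in LB broth at 37 °C and diluted with saline to OD600 around 1, then 100-fold. Compound in LB was added to an equal volume of cells, giving a final 5.0 × 10^5 CFU/ml and 128 µg/ml compound. Negative control was LB plus the matching DMSO level, with sterility and no-compound wells. Growth was read as turbidity at 600 nm; tobramycin served as positive control.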

Pseudomonas aeruginosa [2] = assay: Bactericidal activity against Pseudomonas aeruginosa PaM02 at 128 ug/ml after 4 hrs by time kill analysis (reference value: 2.322 log10 CFU/ml); format: functional
Pseudomonas aeruginosa [3] = assay: Bactericidal activity against Pseudomonas aeruginosa PaM02 at 128 ug/ml after 24 hrs by time kill analysis (reference value: 2.322 log10 CFU/ml); format: functional
Pseudomonas aeruginosa [4] = assay: Antimicrobial activity against Pseudomonas aeruginosa PaM02 assessed as growth inhibition at 0.323 umol/ml by microtitre plate reader analysis; format: functional; in short: as §1
Pseudomonas aeruginosa [5] = assay: Antimicrobial activity against Pseudomonas aeruginosa PaM02 biofilm at 128 ug/ml after 24 hrs by crystal violet staining-based ELISA reader analysis; format: functional; conditions: PaM02, 24 h
In short: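 Preformed biofilm was grown from 100 µL of 1.0 × 10^7 CFU/ml inoculum for 24 h at 37 °C in polystyrene wells. Planktonic cells were removed and wells rinsed with PBS. Compound at 128 µg/ml final in LB was added for a further 24 h at 37 °C. Biofilm was stained with 1% crystal violet, destained with 95% ethanol and read at 570 nm. Reduction = [(Ac−At)/Ac] × 100 versus LB/DMSO controls.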

Pseudomonas aeruginosa [6] = assay: Bactericidal activity against Pseudomonas aeruginosa PaM02 at 128 ug/ml after 8 hrs by time kill analysis (reference value: 2.322 log10 CFU/ml); format: functional
Pseudomonas aeruginosa [7] = assay: Bactericidal activity against Pseudomonas aeruginosa PaM02 at 128 ug/ml after 16 hrs by time kill analysis (reference value: 2.322 log10 CFU/ml); format: functional
Pseudomonas aeruginosa [8] = assay: Inhibition of biofilm formation of Pseudomonas aeruginosa PaM02 at 128 ug/ml after 24 hrs by crystal violet staining-based ELISA reader analysis; format: functional; conditions: PaM02, 24 h
In short: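 Prevention assay: compound at 128 µg/ml final in LB was incubated in polystyrene wells overnight at 4 °C, aspirated, and wells washed with PBS. Wells were seeded with 100 µL of 1.0 × 10^7 CFU/ml inoculum and incubated 24 h at 37 °C. Biofilm was stained with 1% crystal violet, destained with 95% ethanol and read at 570 nm. Inhibition = [(Ac−At)/Ac] × 100 versus LB-preincubated controls.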

Pseudomonas aeruginosa [9] = assay: Antimicrobial activity against Pseudomonas aeruginosa PaM02 assessed as growth inhibition at 0.315 umol/ml by microtitre plate reader analysis; format: functional; in short: as §1
Pseudomonas aeruginosa [10] = assay: Antimicrobial activity against Pseudomonas aeruginosa PaM02 assessed as growth inhibition at 0.245 umol/ml by microtitre plate reader analysis; format: functional; in short: as §1
Pseudomonas aeruginosa [11] = assay: Antimicrobial activity against Pseudomonas aeruginosa PaM02 assessed as growth inhibition at 0.008 umol/ml by microtitre plate reader analysis; format: functional; in short: as §1

## COc1cc(/C=C/c2ccc(O[C@@H]3O[C@H](COC(=O)CC(=O)O)[C@@H](O)[C@H](O)[C@H]3O)cc2)oc(=O)c1
Pseudomonas aeruginosa [1]
  Activity: inactive

## COc1cc(/C=C/c2ccc(O[C@@H]3O[C@H](COC(=O)CC(C)(O)CC(=O)O)[C@@H](O)[C@H](O)[C@H]3O)cc2)oc(=O)c1 (some centres undefined)
Pseudomonas aeruginosa [1]
  Activity: inactive

## C=C(CO[C@@H]1O[C@H](CO)[C@@H](O)[C@H](O)[C@H]1O)[C@@H]1Oc2ccc(C(C)=O)cc2[C@@H]1O
Pseudomonas aeruginosa [2]
  Activity: 2.136 log10CFU/ml
Pseudomonas aeruginosa [3]
  Activity: 1.881 log10CFU/ml
Pseudomonas aeruginosa [4]
  growth inhibition (GI): 17%
Pseudomonas aeruginosa [5]
  inhibition at 128 µg/mL: 16%
Pseudomonas aeruginosa [6]
  Activity: 1.974 log10CFU/ml
Pseudomonas aeruginosa [7]
  Activity: 1.927 log10CFU/ml

## O=C(/C=C/c1ccc(O)c(O)c1)O[C@@H]1C[C@](O)(C(=O)O)C[C@@H](O)[C@H]1O [CHLOROGENIC ACID]
Pseudomonas aeruginosa [8]
  inhibition at 128 µg/mL: 45%
Pseudomonas aeruginosa [1]
  Activity: inactive

## COc1cc(=O)oc([C@H]2[C@H](c3ccc(O[C@@H]4O[C@H](CO)[C@@H](O)[C@H](O)[C@H]4O)cc3)[C@H](c3cc(OC)cc(=O)o3)[C@H]2c2ccc(O[C@@H]3O[C@H](CO)[C@@H](O)[C@H](O)[C@H]3O)cc2)c1
Pseudomonas aeruginosa [1]
  Activity: inactive

## O=C(/C=C/c1ccc(O)c(O)c1)O[C@@H]1C[C@](O)(C(=O)O)C[C@@H](OC(=O)/C=C/c2ccc(O)c(O)c2)[C@H]1O
Pseudomonas aeruginosa [1]
  Activity: inactive

## COc1cc(/C=C/c2ccc(O[C@@H]3O[C@H](CO)[C@@H](O)[C@H](O)[C@H]3O)cc2)oc(=O)c1
Pseudomonas aeruginosa [2]
  Activity: 1.157 log10CFU/ml
Pseudomonas aeruginosa [3]
  Activity: 1.045 log10CFU/ml
Pseudomonas aeruginosa [6]
  Activity: 1.103 log10CFU/ml
Pseudomonas aeruginosa [7]
  Activity: 1.055 log10CFU/ml
Pseudomonas aeruginosa [9]
  growth inhibition (GI): 53%

## COc1cc2c(c(O[C@@H]3O[C@H](CO)[C@@H](O)[C@H](O)[C@H]3O)c1)C(=O)OC2
Pseudomonas aeruginosa [1]
  Activity: inactive

## C=C(CO)[C@@H]1Oc2ccc(C(C)=O)cc2[C@@H]1O[C@@H]1O[C@H](CO)[C@@H](O)[C@H](O)[C@H]1O
Pseudomonas aeruginosa [1]
  Activity: inactive
Pseudomonas aeruginosa [5]
  inhibition at 128 µg/mL: 9%

## COc1cc2c(c(O[C@@H]3O[C@H](COC(=O)CC(=O)O)[C@@H](O)[C@H](O)[C@H]3O)c1)C(=O)OC2
Pseudomonas aeruginosa [1]
  Activity: inactive
Pseudomonas aeruginosa [5]
  inhibition at 128 µg/mL: 27%

## COc1cc([C@H]2Oc3c(OC)cc(CCCO)cc3[C@@H]2CO)ccc1O[C@@H]1O[C@H](CO)[C@@H](O)[C@H](O)[C@H]1O
Pseudomonas aeruginosa [2]
  Activity: 2.043 log10CFU/ml
Pseudomonas aeruginosa [3]
  Activity: 1.765 log10CFU/ml
Pseudomonas aeruginosa [6]
  Activity: 1.858 log10CFU/ml
Pseudomonas aeruginosa [7]
  Activity: 1.811 log10CFU/ml
Pseudomonas aeruginosa [10]
  growth inhibition (GI): 21%

## NC[C@H]1O[C@H](O[C@H]2[C@H](O)[C@@H](O[C@H]3O[C@H](CO)[C@@H](O)[C@H](N)[C@H]3O)[C@H](N)C[C@@H]2N)[C@H](N)C[C@@H]1O [TOBRAMYCIN]
Pseudomonas aeruginosa [11]
  growth inhibition (GI): 100%

## O=C1OCc2cc(O)cc(O[C@@H]3O[C@H](CO)[C@@H](O)[C@H](O)[C@H]3O)c21
Pseudomonas aeruginosa [1]
  Activity: inactive

Reference: ChEMBL document CHEMBL2439968, “Spectroscopic identification and anti-biofilm properties of polar metabolites from the medicinal plant Helichrysum italicum against Pseudomonas aeruginosa” (2013)
